{"data": "Results pooled from the literature", "target": "Serine/threonine-protein kinase D3 (PRKD3, Homo sapiens, UniProt O94806)", "Sequence (O94806 1-890, as in one of the studies)": "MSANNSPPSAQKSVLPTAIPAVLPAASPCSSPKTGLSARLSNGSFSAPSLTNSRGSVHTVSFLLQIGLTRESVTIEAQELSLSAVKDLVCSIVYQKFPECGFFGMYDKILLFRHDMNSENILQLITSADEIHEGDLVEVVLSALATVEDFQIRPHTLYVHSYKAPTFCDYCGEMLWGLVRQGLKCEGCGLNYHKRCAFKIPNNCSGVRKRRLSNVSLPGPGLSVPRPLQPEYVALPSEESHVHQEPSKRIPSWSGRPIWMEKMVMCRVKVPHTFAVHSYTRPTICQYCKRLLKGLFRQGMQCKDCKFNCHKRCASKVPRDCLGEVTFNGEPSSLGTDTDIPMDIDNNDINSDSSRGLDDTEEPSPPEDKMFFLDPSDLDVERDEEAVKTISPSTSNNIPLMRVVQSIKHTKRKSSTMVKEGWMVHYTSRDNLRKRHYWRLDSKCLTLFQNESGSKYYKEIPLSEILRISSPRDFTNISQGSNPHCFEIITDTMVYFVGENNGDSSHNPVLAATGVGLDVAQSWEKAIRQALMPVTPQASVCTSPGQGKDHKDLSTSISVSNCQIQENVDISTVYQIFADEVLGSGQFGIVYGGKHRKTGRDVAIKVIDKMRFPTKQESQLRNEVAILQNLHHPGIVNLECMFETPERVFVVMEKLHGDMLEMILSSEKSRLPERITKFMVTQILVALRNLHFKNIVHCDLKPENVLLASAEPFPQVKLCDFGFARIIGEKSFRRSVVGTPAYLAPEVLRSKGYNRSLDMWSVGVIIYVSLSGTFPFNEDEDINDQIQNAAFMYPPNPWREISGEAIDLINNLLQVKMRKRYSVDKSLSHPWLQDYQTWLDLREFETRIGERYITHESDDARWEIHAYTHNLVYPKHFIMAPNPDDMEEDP", "note": "Protocols differ between the studies behind these lines."}
{"SMILES": "CCN1CCN(Cc2ccc(C(=O)Nc3ccc(C)c(Oc4ccc5c(c4)CC(=O)N5)c3)cc2C(F)(F)F)CC1", "test": "binding, competition with immobilised ligand", "conditions": "1 µM", "remaining binding [%]": 100}
{"SMILES": "N[C@H]1CCN(c2nccc(-c3cnn4ncccc34)n2)C1", "test": "binding", "conditions": "1 µM", "remaining binding [%]": 91}
{"SMILES": "O=C(c1ccc(Nc2ncc(Cl)c(-c3cc4ccccc4s3)n2)cc1)N1CCC(N2CCCC2)CC1", "test": "binding, competition with immobilised ligand", "conditions": "1 µM", "remaining binding [%]": 18}
{"SMILES": "Nc1ncc2c(n1)-c1c([nH]c3ccc(C#CC4CC4)cc13)CCCC2", "test": "binding, competition with immobilised ligand", "conditions": "1 µM", "remaining binding [%]": 61}
{"SMILES": "O=C(NCC1CCOCC1)c1n[nH]cc1NC(=O)c1c(F)cccc1F", "test": "binding, competition with immobilised ligand", "conditions": "1 µM", "remaining binding [%]": 97}
{"SMILES": "C=CC(=O)N1CCC(C(=O)NCC(=O)N2CCN(c3nc(-c4cnc(N)nc4C(F)F)nc(N4CCOCC4)n3)CC2)CC1", "test": "binding, competition with immobilised ligand", "conditions": "1 µM", "remaining binding [%]": 93}
{"SMILES": "COc1ccc2cc(OCC3(C(=O)O)CN(C(=O)c4ccc(F)cc4)C3)ccc2c1", "test": "cell-free assay, competition with immobilised ligand", "conditions": "1 µM", "remaining binding [%]": 91}
{"SMILES": "O=C(NCCCN1CCOCC1)c1ccc(Nc2ncc(Cl)c(-c3ccc(Cl)s3)n2)cc1", "test": "binding, competition with immobilised ligand", "conditions": "1 µM", "remaining binding [%]": 20}
{"SMILES": "COc1cccc(CNC(=O)c2nc3scc(COCc4ccc(C(=O)O)cc4)c3c(=O)[nH]2)c1", "test": "cell-free assay, competition with immobilised ligand", "conditions": "1 µM", "remaining binding [%]": 100}
{"SMILES": "COc1cnc(Nc2cccc(S(N)(=O)=O)c2)nc1N1CCN(c2ccccc2)CC1", "test": "binding, competition with immobilised ligand", "conditions": "1 µM", "remaining binding [%]": 96}
{"SMILES": "Cc1nccc(COC(=O)N2C[C@@H]3[C@@H](CNC(=O)c4ccc5[nH]nnc5c4)[C@@H]3C2)n1", "test": "cell-free assay, competition with immobilised ligand", "conditions": "1 µM", "remaining binding [%]": 100}
{"SMILES": "CC1CCCN1c1nccc(-c2cnn3ncccc23)n1 (stereo not drawn)", "test": "binding", "conditions": "1 µM", "remaining binding [%]": 97}
{"SMILES": "CS(=O)(=O)N1CCCC(NC(=O)[C@H](CCC2CCCCC2)NC(=O)c2ccc(CNC(=O)c3cnc4ccccn34)cc2)C1 (stereo partly drawn)", "test": "cell-free assay, competition with immobilised ligand", "conditions": "0.1 µM", "remaining binding [%]": 90}
{"SMILES": "C[C@@H]1CCN(c2nccc(-c3cnn4ncccc34)n2)C1", "test": "binding", "conditions": "1 µM", "remaining binding [%]": 100}
{"SMILES": "O=C(c1ccc(Nc2ncc(Cl)c(-c3ccc(Cl)s3)n2)cc1)N1CCC(N2CCCC2)CC1", "test": "binding, competition with immobilised ligand", "conditions": "1 µM", "remaining binding [%]": 3.6}
{"SMILES": "COc1ccnn2ncc(-c3ccnc(N(C)C)n3)c12", "test": "binding", "conditions": "1 µM", "remaining binding [%]": 100}
{"SMILES": "CN(C)C(=O)Cn1cc(-c2nc(C3(c4ccc(-c5cnc(N)nc5)cc4)CC3)no2)cn1", "test": "cell-free assay, competition with immobilised ligand", "conditions": "1 µM", "remaining binding [%]": 92}
{"SMILES": "CN(CCCC(F)(F)F)c1nccc(-c2cnn3ncccc23)n1", "test": "binding", "conditions": "1 µM", "remaining binding [%]": 100}
{"SMILES": "c1cncc(-c2cccc(Nc3nccc(NC4CCCCC4)n3)c2)c1", "test": "binding, competition with immobilised ligand", "conditions": "10 µM", "remaining binding [%]": 7.4}
{"SMILES": "Cc1cnn2ncc(-c3ccnc(N(C)C)n3)c2c1", "test": "binding", "conditions": "1 µM", "remaining binding [%]": 98}
{"SMILES": "FC(F)(F)c1ccc2c(c1)nc(-c1cccnc1)n2C1CC1", "test": "cell-free assay, competition with immobilised ligand", "conditions": "1 µM", "remaining binding [%]": 100}
